According to ChEMBL document CHEMBL1828528, “Acyclic nucleoside thiophosphonates as potent inhibitors of HIV and HBV replication” (Eur J Med Chem, 2011):

Assays:
CCRF-CEM = assay: (§1) Cytotoxicity against human CEM cells; assay type: cell-based; details: ccrf-cem
Method in brief: (§2)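 Mock-infected CEM cells cultured alongside the anti-HIV assay with compound dilutions for 4 days at 37 °C. CC50 is the concentration inhibiting CEM cell proliferation by 50%.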

Hepatitis B virus = assay: Ratio EC50 for PMEA to compound for Hepatitis B virus infected in human HuH7 cells assessed as reduction in viral DNA level treated day 3 to day 8 post transfection by real time quantitative PCR analysis; assay type: functional, Huh-7
[1] = system: Human immunodeficiency virus 1; assay: Ratio EC50 for PMEA to compound for HIV1 clade B isolate 1722 infected in human H9 cells assessed as inhibition of viral replication; assay type: functional
Method in brief: (§3)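 Ratio computed as EC50 of PMEA divided by EC50 of the test compound, both measured against the same clinical isolate in H9 cells.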

[2] = system: Human immunodeficiency virus 1; assay: Ratio EC50 for PMEA to compound for HIV1 clade D isolate 1649 infected in human H9 cells assessed as inhibition of viral replication; assay type: functional; method in brief: as §3
[3] = as §1; assay type: cell-based, CCRF-CEM; details: CCRF-CEM (CEM) cells; method in brief: as §2
[4] = Stability of compound in complete culture medium assessed as compound degradation into 9-(2-Phosphonomethoxypropyl)-adenine after 24 hrs by HPLC analysis; assay type: physicochemical
Method in brief: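 Compound diluted to 0.1 mM final in one of two media and incubated at 37 °C: RPMI-1640 with 10% heat-inactivated FCS, or CEM-SS cell extract (soluble proteins 3 mg/mL in 10 mM Tris-HCl pH 7.4, 140 mM KCl). Aliquots were taken over time, frozen at −80 °C, then run on C18 reverse-phase HPLC with on-line filtration, TEAB/acetonitrile gradient and 260 nm detection. Degradation products were identified by co-injection.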

[5] = system: Human immunodeficiency virus 1; assay: Ratio EC50 for PMPA to compound for HIV1 clade A/E isolate 2165 infected in human H9 cells assessed as inhibition of viral replication; assay type: functional
[6] = system: Human immunodeficiency virus 1; assay: Ratio EC50 for PMPA to compound for HIV1 clade G isolate 3187 infected in human H9 cells assessed as inhibition of viral replication; assay type: functional

Compound | CC50 (CCRF-CEM) [µM] | Ratio EC50 (Hepatitis B virus) | Ratio EC50 [1] | Ratio EC50 [2] | CC50 [3] [µM] | Activity [4] [%] | Ratio EC50 [5] | Ratio EC50 [6]
Nc1ncnc2c1ncn2CCOCP(=O)([O-])[S-].[Na+].[Na+] (stereo not drawn) | 233 | 1.5 | 0.66 | 0.11 |  |  |  | 
C[C@H](Cn1cnc2c(N)ncnc21)OCP(=O)([O-])[S-].[Na+].[Na+] (stereo partly drawn) |  |  |  |  | > 250 | 77 | 1.5 | 1.25
